Results on twelve molecules are retold here after ChEMBL document CHEMBL4392836, “Second-generation aryl isonitrile compounds targeting multidrug-resistant Staphylococcus aureus” (Bioorg Med Chem, 2019).

≈ marks a conversion by molar mass, not a printed value. Calls of active or inactive are those of the source. The rule behind the calls is not given here. Bounds are passed on as bounds.

For orientation: MIC means the least concentration at which growth counts as inhibited.

The test system of data set [1] is Staphylococcus aureus. Put plainly: Antibacterial activity against methicillin-resistant Staphylococcus aureus NRS123 USA400 after 18 to 24 hrs by broth microdilution assay. Type of data set: functional. Put shortly:
(§1)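 CLSI broth microdilution with modifications. Bacteria cultured in TSB and exposed to compounds or control antibiotics in triplicate. Plates incubated aerobically at 37 °C for 18–24 h. MIC is the lowest concentration preventing visible growth.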
Background: Broth dilution looks for growth in wells or tubes with falling amounts of substance.

Data set [2] relates to Staphylococcus aureus. As to the kind of experiment: Antibacterial activity against vancomycin-resistant Staphylococcus aureus VRS10 after 18 to 24 hrs by broth microdilution assay. Type of data set: functional. The procedure, abridged:
as §1

The subject of the next data set is Streptococcus pneumoniae. Put plainly: Antibacterial activity against penicillin-resistant Streptococcus pneumoniae ATCC 700677 after 18 to 24 hrs by broth microdilution assay. Type of data set: functional. The procedure, abridged: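 CLSI broth microdilution with modifications. Bacteria exposed to compounds in triplicate and incubated at 37 °C with 5% CO₂ for 18–24 h. MIC is the lowest concentration preventing visible growth.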

The test system of data set [3] is Acinetobacter baumannii. Put plainly: Antibacterial activity against Acinetobacter baumannii BAA1605 after 18 to 24 hrs in presence of colistin by broth microdilution assay. Type of data set: functional. Put shortly:
(§2)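 To permeabilize the outer membrane, CLSI broth microdilution in TSB (triplicate) was run with subinhibitory colistin: ¼ × MIC for A. baumannii, E. cloacae and E. coli strains, and P. aeruginosa; ½ × MIC for K. pneumoniae. Plates incubated aerobically at 37 °C for 18–24 h. MIC taken as the lowest concentration with no visible growth.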

Data set [4] has as its system Pseudomonas aeruginosa. Put plainly: Antibacterial activity against Pseudomonas aeruginosa ATCC 15442 after 18 to 24 hrs in presence of colistin by broth microdilution assay. Type of data set: functional. The procedure, abridged: as §2
Data set [5] is described as follows: Toxicity in wounded skin area of Balb/c mouse infected with methicillin-resistant Staphylococcus aureus USA300 at 2% administered topically twice daily for 5 consecutive days measured 4 times daily during compound dosing. The settings on record: in vivo, topical_or_ocular. The procedure, abridged: (§3)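 Female Balb/c mice with intradermal MRSA USA300 abscesses were treated topically twice daily for 5 days with a 2% suspension in petroleum jelly, alongside a vehicle group. Mice were checked at least four times daily during infection and treatment for adverse reactions. Wounds were examined for inflammation and toxicity.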

Data set [6] is described as follows: Cytotoxicity against human HaCaT cells assessed as cell viability at 128 uM measured after 24 hrs by MTS assay. Conditions: read-out: Activity. Type of data set: cell-based. The procedure, abridged:
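HaCaT keratinocytes grown in DMEM with 10% FBS at 37 °C, 5% CO₂. Compounds tested at 16, 32, 64 and 128 µM in triplicate for 24 h; controls received matching DMSO. Viability expressed as percent of DMSO-treated cells (mean ± SD).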

Data set [7] relates to Escherichia coli. As to the kind of experiment: Antibacterial activity against Escherichia coli BW25113 after 18 to 24 hrs in absence of colistin by broth microdilution method. Type of data set: functional. The procedure, abridged:
(§4)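 Broth microdilution MIC per CLSI guidelines with modifications. Bacteria grown in TSB and exposed to compounds or control antibiotics in triplicate. Plates incubated aerobically at 37 °C for 18–24 h. MIC taken as the lowest concentration with no visible growth.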

Data set [8] deals with Klebsiella pneumoniae. Put plainly: Antibacterial activity against Klebsiella pneumoniae ATCC BAA-1705 after 18 to 24 hrs by broth microdilution assay. Type of data set: functional. Put shortly:
as §4

The test system of data set [9] is Enterobacter cloacae. Put plainly: Antibacterial activity against Enterobacter cloacae BAA1134 after 18 to 24 hrs by broth microdilution assay. Type of data set: functional. The procedure, abridged: as §4
The next data set relates to Enterococcus faecium. As to the kind of experiment: Antibacterial activity against vancomycin-resistant Enterococcus faecium ATCC 700221 after 18 to 24 hrs by broth microdilution assay. Type of data set: functional. The procedure, abridged: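 Broth microdilution per CLSI with modifications. Cultured in BHI and exposed to compounds in triplicate. Incubated aerobically at 37 °C for 18–24 h. MIC read as the lowest concentration with no visible growth.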

For data set [10], the system named is Acinetobacter baumannii. As to the kind of experiment: Antibacterial activity against Acinetobacter baumannii BAA1605 after 18 to 24 hrs by broth microdilution assay. Type of data set: functional. Put shortly: as §4
The subject of data set [11] is Staphylococcus epidermidis. Put plainly: Antibacterial activity against methicillin-resistant Staphylococcus epidermidis NRS101 after 18 to 24 hrs by broth microdilution assay. Type of data set: functional. Put shortly:
as §1

Data set [12] relates to Staphylococcus aureus. Put plainly: Antibacterial activity against methicillin-resistant Staphylococcus aureus USA300 NRS384 after 18 to 24 hrs by broth microdilution assay. Type of data set: functional. The procedure, abridged: as §1
In data set [13] the test system is Staphylococcus aureus. As to the kind of experiment: Antibacterial activity against methicillin-resistant Staphylococcus aureus NRS119 after 18 to 24 hrs by broth microdilution assay. Type of data set: functional. The procedure, abridged: as §1
Data set [14] relates to Pseudomonas aeruginosa. Put plainly: Antibacterial activity against Pseudomonas aeruginosa ATCC 15442 after 18 to 24 hrs by broth microdilution assay. Type of data set: functional. Put shortly:
as §4

In data set [15] the test system is Staphylococcus aureus. As to the kind of experiment: Antibacterial activity against methicillin-resistant Staphylococcus aureus NRS385 USA500 after 18 to 24 hrs by broth microdilution assay. Type of data set: functional. Put shortly:
as §1

Data set [16] concerns Escherichia coli. Put plainly: Antibacterial activity against Escherichia coli BW25113 after 18 to 24 hrs in presence of colistin by broth microdilution method. Type of data set: functional. Put shortly:
as §2

Data set [17] deals with Staphylococcus aureus. Put plainly: Antibacterial activity against vancomycin-resistant Staphylococcus aureus VRS11a after 18 to 24 hrs by broth microdilution assay. Type of data set: functional. Put shortly:
as §1

Data set [18] deals with Staphylococcus aureus. Put plainly: Antibacterial activity against methicillin-resistant Staphylococcus aureus USA300 infected in Balb/c mouse assessed as reduction in bacterial burden in wounded skin area at 2% administered topically twice daily for 5 consecutive days measured 12 hrs post last dose relative to control. Type of data set: functional. Details: scale not given: the % may be the effect or the level left. The procedure, abridged:
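Eight-week-old female Balb/c mice (n = 5 per group) received an intradermal injection of 40 μL of 1.32 × 10⁹ CFU/mL MRSA USA300. From abscess formation (~48 h), a 2% suspension in petroleum jelly was applied topically twice daily for 5 days, with a vehicle-only group. Mice were euthanized 12 h after the last dose. Wounds were homogenized in PBS, serially diluted and plated on mannitol salt agar (≥16 h, 37 °C). CFU reduction was calculated against vehicle.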

The test system of data set [19] is Klebsiella pneumoniae. As to the kind of experiment: Antibacterial activity against Klebsiella pneumoniae ATCC BAA-1705 after 18 to 24 hrs in presence of colistin by broth microdilution assay. Type of data set: functional. The procedure, abridged: as §2
Data set [20] concerns Staphylococcus aureus. Put plainly: Antibacterial activity against methicillin-sensitive Staphylococcus aureus NRS107 after 18 to 24 hrs by broth microdilution assay. Type of data set: functional. The procedure, abridged: as §1
The subject of data set [21] is Escherichia coli. Put plainly: Antibacterial activity against AcrAB-TolC deficient Escherichia coli […] after 18 to 24 hrs in absence of colistin by broth microdilution method. Type of data set: functional. Put shortly: as §4
The next data set relates to Mus musculus. Put plainly: Induction of inflammation in wounded skin area of Balb/c mouse infected with methicillin-resistant Staphylococcus aureus USA300 at 2% administered topically twice daily for 5 consecutive days measured 4 times daily during compound dosing. Type of data set: organism-based. Conditions: in vivo, topical_or_ocular. Put shortly:
as §3

Data set [22] has as its system Staphylococcus aureus. Put plainly: Bacteriostatic activity against methicillin-resistant Staphylococcus aureus USA400 NRS123 at 4 times MIC measured after 24 hrs by time-kill assay. Type of data set: functional, organism-based.
Data set [23] relates to Escherichia coli. Put plainly: Antibacterial activity against AcrAB-TolC deficient Escherichia coli […] after 18 to 24 hrs in presence of colistin by broth microdilution method. Type of data set: functional. Put shortly: as §2
Data set [24] relates to Enterobacter cloacae. Put plainly: Antibacterial activity against Enterobacter cloacae BAA1134 after 18 to 24 hrs in presence of colistin by broth microdilution assay. Type of data set: functional. Put shortly:
as §2

The molecule `COc1cc(/C=C/c2ccc(C#N)cc2)cc(OC)c1` yielded an MIC with Staphylococcus aureus [1] of 64 µM (≈ 17 µg/mL).
For the molecule `N#Cc1ccc(/C=C/c2ccc(C#N)cc2)cc1`, the MIC was 8 µM (≈ 1.84 µg/mL) against Staphylococcus aureus [2]; 8 µM (≈ 1.84 µg/mL) against Streptococcus pneumoniae; 16 µM in the data set with Acinetobacter baumannii [3]; above 64 µM with Pseudomonas aeruginosa [4]; 8 µM (≈ 1.84 µg/mL) in the data set on Staphylococcus aureus [1]; above 64 µM in the data set on Escherichia coli [7]. Also, the MIC was above 64 µM with Klebsiella pneumoniae [8]; above 64 µM in the data set on Enterobacter cloacae [9]; above 64 µM in the data set with Enterococcus faecium; above 64 µM against Acinetobacter baumannii [10]; 1 µM (≈ 0.23 µg/mL) in [11]; 2 µM (≈ 0.461 µg/mL) against Staphylococcus aureus [12]. Besides, the MIC was 1 µM (≈ 0.23 µg/mL) in the data set with Staphylococcus aureus [13]; above 64 µM in the data set with Pseudomonas aeruginosa [14]; 8 µM (≈ 1.84 µg/mL) against Staphylococcus aureus [15]; above 64 µM in the data set with Escherichia coli [16]; 8 µM (≈ 1.84 µg/mL) in the data set with Staphylococcus aureus [17]; above 64 µM in the data set with Klebsiella pneumoniae [19]. Moreover, the MIC was 4 µM (≈ 0.921 µg/mL) against Staphylococcus aureus [20], above 64 µM with Escherichia coli [21], above 64 µM in the data set with Escherichia coli [23] and 4 µM with Enterobacter cloacae [24]. Moreover, the Activity result in data set [5] was “Non-Toxic”; in the data set on Staphylococcus aureus [18] it was 79.02%; in the data set with Mus musculus, “Non-Toxic”. The viability at 24 h, 128 µM in data set [6] is above 90%. Besides, the outcome with Staphylococcus aureus [22] was Active.
Molecule `N#Cc1ccc(/C=C/c2ccc(F)cc2)cc1` had a minimum inhibitory concentration (MIC) against Staphylococcus aureus [1] of 64 µM (≈ 14.3 µg/mL).
On to `N#Cc1ccccc1/C=C/c1ccccc1`, for which the MIC against Staphylococcus aureus [12] and with Staphylococcus aureus [13] was 4 µM (≈ 0.821 µg/mL) in each case.
Regarding `CC/C(=C\c1ccccc1C#N)c1ccccc1`, in the data set on Staphylococcus aureus [12], the lowest concentration to inhibit growth (MIC) was 4 µM (≈ 0.933 µg/mL).
Consider `N#Cc1ccc(/C=C/c2ccco2)cc1`, for which, in the data set with Staphylococcus aureus [1], 32 µM (≈ 6.25 µg/mL) was the least that counted as inhibitory (MIC).
Turning to `N#Cc1ccc(/C=C/c2ccc3ccccc3n2)cc1`, the MIC came out at 32 µM (≈ 8.2 µg/mL) in the data set with Staphylococcus aureus [2], 8 µM (≈ 2.05 µg/mL) against Staphylococcus aureus [1], 4 µM (≈ 1.03 µg/mL) with Staphylococcus aureus [12] and 4 µM (≈ 1.03 µg/mL) in the data set with Staphylococcus aureus [13].
As for `N#Cc1ccc(/C=C/c2ccnc3ccccc23)cc1`, the MIC with Staphylococcus aureus [1] was above 64 µM.
Still for that read-out and setting: with `N#Cc1ccc(CCc2ccc(C#N)cc2)cc1` the figure was above 64 µM; with `N#Cc1ccc(CCc2cccnc2)cc1`, above 64 µM; with `N#Cc1ccc(CCC2CCc3ccccc3N2)cc1` (configuration not stated), 16 µM (≈ 4.2 µg/mL).
Still for that read-out and setting: with `N#Cc1ccc(/C=C/c2ccc(Cl)c(Cl)c2)cc1` the figure was above 64 µM.
